Converted amounts (≈) assume the structure as drawn.
Tests used:
Hepatovirus A = assay: Antiviral activity against Hepatitis A virus infected in African green monkey Vero cells by plaque formation assay; type: functional; design: concentration or dose not given beside the values
[1] = Cytotoxicity against human HepG2 cells assessed as decrease in cell viability after 48 hrs by SRB assay; type: functional, cell-based
Procedure, shortened: (§1)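 SRB assay. Cells seeded at 10⁴ per well and allowed to attach for 24 h. Exposed to 0, 5, 12.5, 25 and 50 µg/mL, triplicate wells per dose, for 48 h at 37 °C in 5% CO₂. Cells fixed and SRB-stained; excess dye removed with acetic acid, bound dye recovered in Tris-EDTA and read on an ELISA reader. IC50 read from the surviving-fraction curve.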

[2] = Cytotoxicity against human MCF7 cells assessed as decrease in cell viability after 48 hrs by SRB assay; type: functional, cell-based; design: unit not given here; procedure, shortened: as §1
[3] = Cytotoxicity against human HCT116 cells assessed as decrease in cell viability after 48 hrs by SRB assay; type: functional, cell-based; settings: hct-116; procedure, shortened: as §1
[4] = Cytotoxicity against human PC3 cells assessed as decrease in cell viability after 48 hrs by SRB assay; type: functional, cell-based; settings: pc-3; procedure, shortened: as §1
Human alphaherpesvirus 1 = assay: Antiviral activity against HSV1 infected in African green monkey Vero cells by plaque formation assay; type: functional; design: concentration or dose not given beside the values
Coxsackievirus B4 = assay: Antiviral activity against human Coxsackie virus B4 infected in African green monkey Vero cells by plaque formation assay; type: functional; design: concentration or dose not given beside the values
Micrococcus luteus [5] = assay: Antibacterial activity against Micrococcus luteus ATCC 10240 at 5 mg after 24 hrs by agar well diffusion assay; type: functional; settings: ATCC 10240, 24 h, read-out: DIZ
Procedure, shortened: (§2)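 Agar well diffusion. 100 µL inoculum (1×10⁸ CFU/mL bacteria, 1×10⁶ CFU/mL yeast) spread on nutrient agar (bacteria) or Sabouraud dextrose agar (fungi). 10 mm wells loaded with 100 µL of 5 mg/mL compound in DMSO. DMSO as negative control. Erythromycin (bacteria) or […] (fungi) at 5 mg/ml as standards. Plates incubated 24 h at 37 °C. Inhibition zone diameter (mm) measured, mean of triplicate.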

Bacillus subtilis = assay: Antibacterial activity against Bacillus subtilis NCTC 10400 at 5 mg after 24 hrs by agar well diffusion assay; type: functional; settings: NCTC 10400, 24 h, read-out: DIZ; procedure, shortened: as §2
Bacillus pumilus [6] = assay: Antibacterial activity against Bacillus pumilus at 5 mg after 24 hrs by agar well diffusion assay; type: functional; settings: read-out: DIZ; procedure, shortened: as §2
Pseudomonas aeruginosa [7] = assay: Antibacterial activity against Pseudomonas aeruginosa ATCC 25619 at 5 mg after 24 hrs by agar well diffusion assay; type: functional; settings: ATCC 25619, 24 h, read-out: DIZ; procedure, shortened: as §2
Escherichia coli = assay: Antibacterial activity against Escherichia coli ATCC 10536 at 5 mg after 24 hrs by agar well diffusion assay; type: functional; settings: ATCC 10536, 24 h, read-out: DIZ; procedure, shortened: as §2
Micrococcus luteus [8] = assay: Antibacterial activity against Sarcina lutea at 5 mg after 24 hrs by agar well diffusion assay; type: functional; settings: read-out: DIZ; procedure, shortened: as §2
Candida albicans [9] = assay: Antifungal activity against Candida albicans IMRU 3669 at 5 mg after 24 hrs by agar well diffusion assay; type: functional; settings: IMRU 3669, 24 h, read-out: DIZ; procedure, shortened: as §2
Aspergillus niger = assay: Antifungal activity against Aspergillus niger at 5 mg after 24 hrs by agar well diffusion assay; type: functional; settings: read-out: DIZ; procedure, shortened: as §2
[10] = Antifungal activity against Penicillium chrysogenum at 5 mg after 24 hrs by agar well diffusion assay; type: functional; procedure, shortened: as §2
Pseudomonas aeruginosa [11] = assay: Antibacterial activity against Pseudomonas aeruginosa ATCC 25619 after 24 hrs by two-fold serial dilution method; type: functional; settings: ATCC 25619, 24 h
Procedure, shortened: (§3)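 Two-fold serial dilutions of DMSO stock in adjusted Mueller-Hinton broth, final 100 to 0.78 µg/ml. Bacteria pre-grown in nutrient broth, fungi in malt extract broth (48 h). Each 5 ml tube given 0.1 ml inoculum (1×10⁸ CFU/ml bacteria, 1×10⁶ CFU/ml fungi), incubated 37 °C 24 h. MIC taken as lowest concentration with no growth; triplicate, averaged.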

Micrococcus luteus [12] = assay: Antibacterial activity against Sarcina lutea after 24 hrs by two-fold serial dilution method; type: functional; procedure, shortened: as §3
Bacillus pumilus [13] = assay: Antibacterial activity against Bacillus pumilus after 24 hrs by two-fold serial dilution method; type: functional; procedure, shortened: as §3
Micrococcus luteus [14] = assay: Antibacterial activity against Micrococcus luteus ATCC 10240 after 24 hrs by two-fold serial dilution method; type: functional; settings: ATCC 10240, 24 h; procedure, shortened: as §3
Candida albicans [15] = assay: Antifungal activity against Candida albicans IMRU 3669 after 24 hrs by two-fold serial dilution method; type: functional; settings: IMRU 3669, 24 h; procedure, shortened: as §3

Row | SMILES | Activity (Hepatovirus A) [%] | IC50 [1] [µg] | IC50 [2] | IC50 [3] [µg] | IC50 [4] [µg] | Activity (Human alphaherpesvirus 1) [%] | Activity (Coxsackievirus B4) [%] | zone of inhibition at 5000 µg/disc (Micrococcus luteus [5]) [mm] | zone of inhibition at 5000 µg/disc (Bacillus subtilis) [mm] | zone of inhibition at 5000 µg/disc (Bacillus pumilus [6]) [mm] | zone of inhibition at 5000 µg/disc (Pseudomonas aeruginosa [7]) [mm] | zone of inhibition at 5000 µg/disc (Escherichia coli) [mm] | zone of inhibition at 5000 µg/disc (Micrococcus luteus [8]) [mm] | zone of inhibition at 5000 µg/disc (Candida albicans [9]) [mm] | zone of inhibition at 5000 µg/disc (Aspergillus niger) [mm] | inhibition zone (IZ) [10] [mm] | further results
1 | Cc1ccc(F)cc1N1C(=N)C(=S)N(c2cc(Cl)cc(Cl)c2)C1=O | 20.6 | 0.05 | 0.011 | 0.034 | 0.064 | 45.3 | 31.1 | 20 | 20 | 21 | 22 | 18 | 24 | 18 | 22 | 21 | MIC (Pseudomonas aeruginosa [11]): 3.12 µg/mL (≈ 8.16 µM); MIC (Micrococcus luteus [12]): 3.12 µg/mL (≈ 8.16 µM); MIC (Bacillus pumilus [13]): 6.25 µg/mL (≈ 16.4 µM); MIC (Micrococcus luteus [14]): 6.25 µg/mL (≈ 16.4 µM); MIC (Candida albicans [15]): 6.25 µg/mL (≈ 16.4 µM)
2 | N=C1C(=S)N(c2cc(Cl)cc(Cl)c2)C(=O)N1c1cc(Cl)c(Cl)cc1Cl | 80.3 | 0.017 | 0.015 | 0.015 | 0.017 | 96.7 | 20.6 | 16 | 27 | 21 | 18 | 27 | 21 | 21 | 15 | 20 | –
3 | COc1ccc(OC)c(N2C(=O)N(c3ccc(C)cc3)C(=N)C2=S)c1 | 30.7 | 0.037 | 0.015 | 0.014 | 0.048 | 50.2 | 0 | 17 | 16 | 20 | 14 | 16 | 26 | 17 | 16 | 17 | –
4 | N=C1C(=S)N(c2cc(Cl)cc(Cl)c2)C(=O)N1c1c(Cl)cccc1Cl | 70.2 | 0.039 | 0.02 | 0.039 | 0.064 | 33.6 | 0 | 16 | 19 | 17 | 17 | 19 | 27 | 23 | 15 | 18 | –
5 | COc1ccc(N2C(=O)N(c3cccc(Cl)c3)C(=N)C2=S)c(OC)c1 | 36.2 | 0.012 | 0.02 | 0.023 | 0.031 | 47.4 | 2.3 | 14 | 20 | 17 | 16 | 20 | 28 | 27 | 18 | 20 | –
6 | CC[C@H]1OC(=O)[C@H](C)[C@@H](O[C@H]2C[C@@](C)(OC)[C@@H](O)[C@H](C)O2)[C@H](C)[C@@H](O[C@@H]2O[C@H](C)C[C@H](N(C)C)[C@H]2O)[C@](C)(O)C[C@@H](C)C(=O)[C@H](C)[C@@H](O)[C@]1(C)O [ERYTHROMYCIN] | – | – | – | – | – | – | – | 32 | 40 | 32 | 30 | 37 | 44 | – | – | – | –
7 | COc1ccc(OC)c(N2C(=O)N(c3ccc4c(c3)Cc3ccccc3-4)C(=N)C2=S)c1 | 29.9 | 0.048 | 0.052 | 0.047 | 0.056 | 32.4 | 0 | 16 | 12 | 17 | 0 | 18 | 24 | 14 | 14 | 18 | –
8 | N=C1C(=S)N(c2cc(Cl)cc(Cl)c2)C(=O)N1c1cccc(Cl)c1 | 100 | 0.025 | 0.011 | 0.041 | 0.031 | 36.4 | 41.6 | 16 | 30 | 15 | 0 | 30 | 24 | 24 | 16 | 21 | –
9 | N=C1C(=S)N(c2cc(Cl)cc(Cl)c2)C(=O)N1c1ccc(Cl)c(C(F)(F)F)c1 | 0 | 0.028 | 0.024 | 0.044 | 0.039 | 9.6 | 0 | 21 | 20 | 21 | 21 | 18 | 23 | 22 | 12 | 20 | –
10 | COc1cccc2c1C(=O)c1c(O)c3c(c(O)c1C2=O)C[C@@](O)(C(=O)CO)C[C@@H]3O[C@H]1C[C@H](N)[C@H](O)[C@H](C)O1 [DOXORUBICIN] | – | 0.007 | – | 0.007 | 0.008 | – | – | – | – | – | – | – | – | – | – | – | –
11 | N=C1C(=S)N(c2ccccc2)C(=O)N1c1c(Cl)cccc1Cl | 0 | – | – | – | – | 33.3 | 0 | 14 | 18 | 18 | 15 | 18 | 26 | 23 | 17 | 16 | –
12 | Cc1ccc(F)cc1N1C(=N)C(=S)N(c2ccc(Br)cc2)C1=O | 36.2 | – | – | – | – | 43.1 | 0 | 22 | 22 | 21 | 21 | 20 | 23 | 22 | 20 | 21 | –
13 | Cc1ncc([N+](=O)[O-])n1CCO [METRONIDAZOLE] | – | – | – | – | – | – | – | – | – | – | – | – | – | 27 | 33 | 25 | –
14 | Cc1ccc(N2C(=N)C(=S)N(c3cc(Cl)cc(Cl)c3)C2=O)cc1 | 66 | 0.014 | 0.009 | 0.053 | 0.035 | 71.6 | 43.6 | 17 | 16 | 20 | 16 | 16 | 28 | 21 | 18 | 19 | –
